Assay results published in ChEMBL document CHEMBL1641579, “Synthesis and biological evaluation of 7-substituted-1-(3-bromophenylamino)isoquinoline-4-carbonitriles as inhibitors of myosin light chain kinase and epidermal growth factor receptor” (Bioorg Med Chem, 2011).

How the values were obtained:
[1] = target: Mitogen-activated protein kinase 10 (Homo sapiens) (UniProt P53779); assay: Inhibition of JNK3 assessed as residual activity at 10 uM
In short: (§1)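 Kinase panel screen run as a radioactive activity assay at single compound concentration. Score reported as percent activity remaining relative to DMSO controls (100%).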

[2] = target: Myosin light chain kinase, smooth muscle (Homo sapiens, UniProt Q15746); assay: Inhibition of MLCK by HTRF assay
[3] = target: Tyrosine-protein kinase Lck (Homo sapiens) (UniProt P06239); assay: Inhibition of Lck assessed as residual activity at 10 uM; in short: as §1
[4] = target: Serine/threonine-protein kinase pim-3 (Homo sapiens) (UniProt Q86V86); assay: Inhibition of PIM3 assessed as residual activity at 10 uM
In short: (§2)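 Panel screen by radioactive kinase assay at a single inhibitor concentration. Score is the percent activity remaining relative to DMSO controls (100%).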

[5] = target: Tyrosine-protein kinase SYK (Homo sapiens) (UniProt P43405); assay: Inhibition of SYK assessed as residual activity at 10 uM; in short: as §2
[6] = target: Mitogen-activated protein kinase 14 (Homo sapiens) (UniProt Q16539); assay: Inhibition of p38alpha assessed as residual activity at 10 uM; in short: as §2
[7] = target: SRSF protein kinase 1 (Homo sapiens) (UniProt Q96SB4); assay: Inhibition of SRPK1 assessed as residual activity at 10 uM; in short: as §2
[8] = target: T1, Serine/threonine-protein kinase BRSK2 (Homo sapiens) (UniProt Q8IWQ3); assay: Inhibition of BRSK2 assessed as residual activity at 10 uM; in short: as §1
T1 sequence (whole entry): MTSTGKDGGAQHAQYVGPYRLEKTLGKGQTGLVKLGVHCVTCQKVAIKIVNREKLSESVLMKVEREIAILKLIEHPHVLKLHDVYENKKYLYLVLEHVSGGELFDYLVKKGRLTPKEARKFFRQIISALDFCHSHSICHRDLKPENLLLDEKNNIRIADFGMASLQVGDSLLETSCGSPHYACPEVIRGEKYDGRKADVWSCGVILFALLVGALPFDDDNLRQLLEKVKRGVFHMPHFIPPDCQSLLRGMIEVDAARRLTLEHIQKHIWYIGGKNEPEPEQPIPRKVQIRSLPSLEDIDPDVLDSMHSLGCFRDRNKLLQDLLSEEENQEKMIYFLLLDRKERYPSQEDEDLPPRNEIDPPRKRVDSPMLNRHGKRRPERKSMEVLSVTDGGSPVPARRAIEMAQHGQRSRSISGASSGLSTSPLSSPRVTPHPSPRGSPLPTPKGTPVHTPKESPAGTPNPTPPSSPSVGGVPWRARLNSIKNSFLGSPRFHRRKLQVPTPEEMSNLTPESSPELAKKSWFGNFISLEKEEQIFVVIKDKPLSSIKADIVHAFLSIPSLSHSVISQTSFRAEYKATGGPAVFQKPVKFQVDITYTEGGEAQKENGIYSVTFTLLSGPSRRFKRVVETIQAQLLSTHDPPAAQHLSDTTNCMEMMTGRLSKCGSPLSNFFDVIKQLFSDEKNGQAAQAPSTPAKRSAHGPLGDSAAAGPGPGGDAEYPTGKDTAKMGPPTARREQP

[9] = target: T2, Serine/threonine-protein kinase Sgk1 (Homo sapiens) (UniProt O00141); assay: Inhibition of SGK1 assessed as residual activity at 10 uM; in short: as §2
T2 sequence (whole entry): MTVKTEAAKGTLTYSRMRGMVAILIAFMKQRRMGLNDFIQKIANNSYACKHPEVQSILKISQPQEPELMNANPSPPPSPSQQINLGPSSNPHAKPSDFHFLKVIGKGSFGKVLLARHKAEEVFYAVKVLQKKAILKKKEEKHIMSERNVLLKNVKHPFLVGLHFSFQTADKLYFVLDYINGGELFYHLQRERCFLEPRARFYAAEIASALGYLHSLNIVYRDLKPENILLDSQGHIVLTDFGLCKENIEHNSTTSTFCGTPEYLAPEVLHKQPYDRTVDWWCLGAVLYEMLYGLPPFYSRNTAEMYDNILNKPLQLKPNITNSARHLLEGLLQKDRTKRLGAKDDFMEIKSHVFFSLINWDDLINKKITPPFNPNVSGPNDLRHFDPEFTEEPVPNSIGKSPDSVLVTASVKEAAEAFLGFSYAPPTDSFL

[10] = target: Receptor-interacting serine/threonine-protein kinase 2 (Homo sapiens) (UniProt O43353); assay: Inhibition of RIPK2 assessed as residual activity at 10 uM; in short: as §2
[11] = target: Ribosomal protein S6 kinase alpha-1 (Homo sapiens) (UniProt Q15418); assay: Inhibition of RSK1 assessed as residual activity at 10 uM; in short: as §2
[12] = target: Tyrosine-protein kinase CSK (Homo sapiens) (UniProt P41240); assay: Inhibition of CSK assessed as residual activity at 10 uM; in short: as §1
[13] = target: T3, Mitogen-activated protein kinase 13 (Homo sapiens) (UniProt O15264); assay: Inhibition of P38delta assessed as residual activity at 10 uM; in short: as §2
T3 sequence (whole entry): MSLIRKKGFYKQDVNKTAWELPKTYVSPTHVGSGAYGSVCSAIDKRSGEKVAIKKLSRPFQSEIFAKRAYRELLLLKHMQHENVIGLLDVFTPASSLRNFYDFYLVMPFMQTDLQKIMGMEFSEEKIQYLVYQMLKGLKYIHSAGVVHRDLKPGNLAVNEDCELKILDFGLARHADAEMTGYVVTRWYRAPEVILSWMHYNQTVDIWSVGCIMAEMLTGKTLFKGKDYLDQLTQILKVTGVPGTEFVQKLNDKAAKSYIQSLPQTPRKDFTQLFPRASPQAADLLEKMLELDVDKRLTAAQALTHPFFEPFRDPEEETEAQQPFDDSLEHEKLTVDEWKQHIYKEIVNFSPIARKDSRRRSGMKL

[14] = target: Mitogen-activated protein kinase 9 (Homo sapiens) (UniProt P45984); assay: Inhibition of JNK2 assessed as residual activity at 10 uM; in short: as §1
[15] = target: Insulin receptor-related protein (Homo sapiens) (UniProt P14616); assay: Inhibition of IRR assessed as residual activity at 10 uM; in short: as §1
[16] = target: MAP kinase-activated protein kinase 2 (Homo sapiens) (UniProt P49137); assay: Inhibition of MAPKAPK2 assessed as residual activity at 10 uM; in short: as §1
MAP kinase-activated protein kinase 2 (Homo sapiens), sequence (P49137 whole entry, looked up): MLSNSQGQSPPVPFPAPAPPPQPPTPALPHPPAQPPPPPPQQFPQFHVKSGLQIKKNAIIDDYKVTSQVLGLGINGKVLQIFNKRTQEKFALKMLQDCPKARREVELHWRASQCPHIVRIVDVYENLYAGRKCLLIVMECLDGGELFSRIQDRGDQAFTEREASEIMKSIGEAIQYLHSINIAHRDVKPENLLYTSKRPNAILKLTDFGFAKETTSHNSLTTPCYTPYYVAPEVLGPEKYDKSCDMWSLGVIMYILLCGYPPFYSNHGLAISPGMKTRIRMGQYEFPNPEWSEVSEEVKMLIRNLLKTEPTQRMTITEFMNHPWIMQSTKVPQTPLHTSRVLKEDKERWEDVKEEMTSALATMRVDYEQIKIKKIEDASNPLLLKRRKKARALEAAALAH

Mitogen-activated protein kinase 10 (Homo sapiens), sequence (P53779 whole entry): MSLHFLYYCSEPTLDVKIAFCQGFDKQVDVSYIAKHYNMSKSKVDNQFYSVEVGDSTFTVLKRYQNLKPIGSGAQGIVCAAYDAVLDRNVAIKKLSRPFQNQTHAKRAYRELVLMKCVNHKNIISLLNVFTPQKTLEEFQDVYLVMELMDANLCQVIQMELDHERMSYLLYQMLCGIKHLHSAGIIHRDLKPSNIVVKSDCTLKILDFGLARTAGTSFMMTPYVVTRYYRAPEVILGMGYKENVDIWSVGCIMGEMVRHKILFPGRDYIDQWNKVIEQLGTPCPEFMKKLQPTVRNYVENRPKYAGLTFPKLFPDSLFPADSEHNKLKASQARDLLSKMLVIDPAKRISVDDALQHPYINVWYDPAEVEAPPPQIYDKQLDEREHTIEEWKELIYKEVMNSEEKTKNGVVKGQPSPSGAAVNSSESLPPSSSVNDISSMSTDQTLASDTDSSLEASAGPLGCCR
Receptor-interacting serine/threonine-protein kinase 2 (Homo sapiens), sequence (O43353 whole entry): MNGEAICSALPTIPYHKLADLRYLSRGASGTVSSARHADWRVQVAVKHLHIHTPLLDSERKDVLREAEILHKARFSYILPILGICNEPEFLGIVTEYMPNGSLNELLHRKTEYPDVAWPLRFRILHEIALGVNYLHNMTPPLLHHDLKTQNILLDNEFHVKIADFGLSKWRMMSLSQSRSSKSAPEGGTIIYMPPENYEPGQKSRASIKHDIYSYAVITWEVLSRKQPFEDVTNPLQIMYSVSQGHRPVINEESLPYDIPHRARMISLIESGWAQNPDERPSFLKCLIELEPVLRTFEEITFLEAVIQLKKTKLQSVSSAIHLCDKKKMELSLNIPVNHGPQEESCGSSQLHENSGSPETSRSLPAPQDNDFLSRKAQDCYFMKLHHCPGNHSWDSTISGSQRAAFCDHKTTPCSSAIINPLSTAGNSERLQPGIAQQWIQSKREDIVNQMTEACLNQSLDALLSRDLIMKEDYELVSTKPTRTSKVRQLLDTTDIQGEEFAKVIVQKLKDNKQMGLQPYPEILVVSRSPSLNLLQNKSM
Mitogen-activated protein kinase 9 (Homo sapiens), sequence (P45984 whole entry, looked up): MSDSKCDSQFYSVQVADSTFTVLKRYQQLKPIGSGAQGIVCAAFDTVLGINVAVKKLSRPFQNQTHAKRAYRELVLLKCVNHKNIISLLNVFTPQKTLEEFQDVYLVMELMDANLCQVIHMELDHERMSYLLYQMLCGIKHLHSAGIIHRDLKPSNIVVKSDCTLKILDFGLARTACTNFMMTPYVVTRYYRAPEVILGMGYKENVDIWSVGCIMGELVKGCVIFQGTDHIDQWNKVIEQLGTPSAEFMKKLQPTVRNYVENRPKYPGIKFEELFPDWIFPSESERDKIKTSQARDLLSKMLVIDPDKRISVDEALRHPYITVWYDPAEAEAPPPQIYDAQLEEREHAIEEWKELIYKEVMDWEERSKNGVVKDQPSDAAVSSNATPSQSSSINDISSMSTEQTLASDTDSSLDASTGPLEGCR
Tyrosine-protein kinase Lck (Homo sapiens), sequence (P06239 whole entry, looked up): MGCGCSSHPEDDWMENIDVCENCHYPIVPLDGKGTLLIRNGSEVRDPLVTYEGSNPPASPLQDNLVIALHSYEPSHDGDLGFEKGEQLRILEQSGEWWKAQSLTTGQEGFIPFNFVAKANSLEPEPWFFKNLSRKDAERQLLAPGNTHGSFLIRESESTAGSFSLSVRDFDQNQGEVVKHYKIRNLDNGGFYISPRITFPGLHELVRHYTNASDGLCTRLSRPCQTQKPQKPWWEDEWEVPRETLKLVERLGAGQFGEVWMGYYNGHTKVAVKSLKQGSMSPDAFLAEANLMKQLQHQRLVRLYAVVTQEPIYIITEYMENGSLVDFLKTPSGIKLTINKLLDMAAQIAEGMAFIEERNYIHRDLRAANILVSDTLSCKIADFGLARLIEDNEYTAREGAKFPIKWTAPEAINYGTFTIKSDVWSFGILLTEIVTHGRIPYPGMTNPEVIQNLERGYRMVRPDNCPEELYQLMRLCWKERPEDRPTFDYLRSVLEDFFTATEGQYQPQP
Myosin light chain kinase, smooth muscle, sequence (Q15746 whole entry): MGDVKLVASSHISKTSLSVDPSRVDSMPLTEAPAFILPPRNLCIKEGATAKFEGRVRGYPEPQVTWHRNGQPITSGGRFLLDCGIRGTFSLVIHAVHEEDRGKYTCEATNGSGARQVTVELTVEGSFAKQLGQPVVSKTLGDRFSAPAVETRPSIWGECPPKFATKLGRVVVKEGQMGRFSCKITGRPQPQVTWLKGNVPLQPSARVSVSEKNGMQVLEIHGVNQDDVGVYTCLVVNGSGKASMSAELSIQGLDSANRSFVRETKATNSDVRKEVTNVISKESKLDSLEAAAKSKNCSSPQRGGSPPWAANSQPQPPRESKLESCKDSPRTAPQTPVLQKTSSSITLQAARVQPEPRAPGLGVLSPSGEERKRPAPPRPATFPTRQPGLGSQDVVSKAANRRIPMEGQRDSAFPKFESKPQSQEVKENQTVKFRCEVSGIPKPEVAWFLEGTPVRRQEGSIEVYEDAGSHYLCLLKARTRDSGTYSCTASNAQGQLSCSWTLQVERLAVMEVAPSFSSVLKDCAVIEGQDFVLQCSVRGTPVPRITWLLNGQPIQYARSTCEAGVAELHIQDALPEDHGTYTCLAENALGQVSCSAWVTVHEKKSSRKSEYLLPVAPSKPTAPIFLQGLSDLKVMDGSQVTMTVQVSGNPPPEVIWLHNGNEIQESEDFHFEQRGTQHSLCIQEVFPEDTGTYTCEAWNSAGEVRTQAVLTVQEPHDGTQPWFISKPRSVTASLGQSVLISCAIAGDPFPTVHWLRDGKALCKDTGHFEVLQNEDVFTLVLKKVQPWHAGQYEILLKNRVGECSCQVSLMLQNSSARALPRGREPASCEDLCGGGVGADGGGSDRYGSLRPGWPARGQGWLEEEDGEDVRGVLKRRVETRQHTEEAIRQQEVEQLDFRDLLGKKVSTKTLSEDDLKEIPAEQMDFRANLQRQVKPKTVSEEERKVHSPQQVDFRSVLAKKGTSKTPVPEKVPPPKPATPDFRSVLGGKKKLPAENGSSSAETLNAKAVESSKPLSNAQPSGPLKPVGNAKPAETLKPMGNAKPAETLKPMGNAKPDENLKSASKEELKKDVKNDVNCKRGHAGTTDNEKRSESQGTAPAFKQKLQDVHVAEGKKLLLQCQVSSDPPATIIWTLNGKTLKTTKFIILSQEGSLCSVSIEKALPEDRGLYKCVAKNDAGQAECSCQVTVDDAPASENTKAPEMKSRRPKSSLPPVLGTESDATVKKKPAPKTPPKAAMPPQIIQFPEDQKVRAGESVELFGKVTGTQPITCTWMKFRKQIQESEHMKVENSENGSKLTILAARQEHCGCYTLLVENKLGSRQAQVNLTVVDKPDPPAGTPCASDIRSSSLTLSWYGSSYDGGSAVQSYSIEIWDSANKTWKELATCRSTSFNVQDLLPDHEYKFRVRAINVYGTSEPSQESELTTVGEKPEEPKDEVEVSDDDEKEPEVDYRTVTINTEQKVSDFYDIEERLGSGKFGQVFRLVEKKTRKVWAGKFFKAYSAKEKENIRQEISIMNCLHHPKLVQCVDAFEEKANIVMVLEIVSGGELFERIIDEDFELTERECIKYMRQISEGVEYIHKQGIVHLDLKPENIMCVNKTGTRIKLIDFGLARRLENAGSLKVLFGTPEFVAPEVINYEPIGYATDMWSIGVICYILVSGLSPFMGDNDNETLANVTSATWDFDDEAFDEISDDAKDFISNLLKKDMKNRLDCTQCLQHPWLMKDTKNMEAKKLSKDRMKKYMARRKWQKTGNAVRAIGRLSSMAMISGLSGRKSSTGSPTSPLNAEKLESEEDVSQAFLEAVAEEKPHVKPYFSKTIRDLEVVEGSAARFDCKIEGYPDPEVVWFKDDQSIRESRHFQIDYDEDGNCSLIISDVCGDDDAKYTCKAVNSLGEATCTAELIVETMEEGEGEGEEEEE
Ribosomal protein S6 kinase alpha-1 (Homo sapiens), sequence (Q15418 whole entry): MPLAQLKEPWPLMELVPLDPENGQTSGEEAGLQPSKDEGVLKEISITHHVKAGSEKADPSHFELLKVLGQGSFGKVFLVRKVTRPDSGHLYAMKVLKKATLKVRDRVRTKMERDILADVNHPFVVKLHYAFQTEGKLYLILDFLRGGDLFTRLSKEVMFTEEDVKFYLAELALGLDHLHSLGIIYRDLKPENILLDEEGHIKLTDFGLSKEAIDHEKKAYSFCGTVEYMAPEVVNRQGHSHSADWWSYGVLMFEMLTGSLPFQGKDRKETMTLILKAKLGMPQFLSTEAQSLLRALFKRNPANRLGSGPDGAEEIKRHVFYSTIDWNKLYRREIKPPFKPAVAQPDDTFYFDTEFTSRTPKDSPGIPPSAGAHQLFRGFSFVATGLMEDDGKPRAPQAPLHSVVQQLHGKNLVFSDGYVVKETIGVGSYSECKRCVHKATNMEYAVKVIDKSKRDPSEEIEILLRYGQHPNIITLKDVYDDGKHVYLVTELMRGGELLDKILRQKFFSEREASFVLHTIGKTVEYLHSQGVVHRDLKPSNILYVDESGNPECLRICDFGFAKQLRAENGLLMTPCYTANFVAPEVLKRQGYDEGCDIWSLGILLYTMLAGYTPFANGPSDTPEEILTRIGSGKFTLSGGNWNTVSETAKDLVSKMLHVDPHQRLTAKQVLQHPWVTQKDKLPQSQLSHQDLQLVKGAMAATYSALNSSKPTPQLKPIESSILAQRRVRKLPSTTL

`CN1CCN(CCC(=O)Nc2ccc3c(C#N)cnc(Nc4cccc(Br)c4)c3c2)CC1` showed an Activity [1] of 95%, an IC50 [2] of 8.7 µM and an Activity [3] of 32%. The Activity [4] was 68%, the Activity [5] was 77% and the Activity [6] was 58%. It also gave an Activity [7] of 58%, an Activity [8] of 100% and an Activity [9] of 91%. The Activity [10] was 66%, the Activity [11] was 84% and the Activity [12] was 81%. For the same molecule, the Activity [13] was 77%, the Activity [14] was 100% and the Activity [15] was 86%. For the same molecule, the Activity [16] was 100%.

Work on `CN(C)C/C=C/C(=O)Nc1ccc2c(C#N)cnc(Nc3cccc(Br)c3)c2c1` yielded an Activity [1] of 83%, an IC50 [2] of 23.6 µM and an Activity [3] of 60%. The Activity [4] was 59%, the Activity [5] was 61% and the Activity [6] was 81%. For the same molecule, the Activity [7] was 55%, the Activity [8] was 75% and the Activity [9] was 82%. For the same molecule, the Activity [10] was 79%, the Activity [11] was 79% and the Activity [12] was 85%. It also gave an Activity [13] of 86%, an Activity [14] of 89% and an Activity [15] of 73%. For the same molecule, the Activity [16] was 97%.

`CN(C)CCCC(=O)Nc1ccc2c(C#N)cnc(Nc3cccc(Br)c3)c2c1` was tested, and the Activity [1] was 100%, the IC50 [2] was 25.1 µM and the Activity [3] was 32%. For the same molecule, the Activity [4] was 46%, the Activity [5] was 64% and the Activity [6] was 71%. It also gave an Activity [7] of 72%, an Activity [8] of 75% and an Activity [9] of 82%. For the same molecule, the Activity [10] was 82%, the Activity [11] was 84% and the Activity [12] was 89%. It also gave an Activity [13] of 94%, an Activity [14] of 98% and an Activity [15] of 98%. The Activity [16] was 100%.
